According to ChEMBL document CHEMBL1139304, “Synthesis, antichagasic in vitro evaluation, cytotoxicity assays, molecular modeling and SAR/QSAR studies of a 2-phenyl-3-(1-phenyl-1H-pyrazol-4-yl)-acrylic acid benzylidene-carbohydrazide series” (Bioorg Med Chem, 2009):
Calls of active or inactive are those of the source. The rule behind the calls is not given here.

Columns and labels:
Trypanosoma cruzi [1] = assay: Trypanocidal activity against Trypanosoma cruzi Y in Swiss albino mouse blood after 24 hrs; type: functional, organism-based
How it was run: (§1)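 Blood was drawn by cardiac puncture from Swiss albino mice infected with T. cruzi Y strain at peak parasitaemia (day 7). It was diluted with healthy mouse blood to 2.10⁶ forms/mL. Compounds from DMSO stocks were tested at 100, 250 and 500, in triplicate, at 4 °C. Parasites were counted after 24 h against infected blood with matched DMSO. IC50 was converted to molar pIC50.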

[2] = Cytotoxicity against BALB/c mouse peritoneal cavity cells at 100 ug/mL after 20 hrs by MTT assay; type: cell-based
How it was run: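 Peritoneal cells came from male Balb/c mice (18–25 g). They were washed in RPMI and resuspended in RPMI with 10% FBS and antibiotics, with viable cells counted by Trypan blue. Cells at 2 × 10⁵/well were held 30 min at 37 °C, 5% CO₂, exposed to compound for 20 h, then given MTT for 4 h. Formazan was dissolved in DMSO and read at 490 nm. Viability was taken as % of control OD, with ≥5% death counted as cytotoxic.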

Trypanosoma cruzi [3] = assay: Trypanocidal activity against Trypanosoma cruzi Y in Swiss albino mouse blood at 500 ug/mL after 24 hrs; type: functional, organism-based; how it was run: as §1

CN(C)c1ccc(/C=N/NC(=O)/C(=C/c2cnn(-c3ccccc3)c2)c2ccc(O)cc2)cc1
IC50 (Trypanosoma cruzi [1]; read-out: IC50): 1880 µM | IC50 (Trypanosoma cruzi [1]; read-out: pIC50 (converted)): 1860 µM | Activity [2]: 12.94%

O=C(N/N=C/c1ccc([N+](=O)[O-])cc1)/C(=C/c1cnn(-c2ccccc2)c1)c1ccc(C(F)(F)F)cc1
IC50 (Trypanosoma cruzi [1]; read-out: IC50): 750 µM | IC50 (Trypanosoma cruzi [1]; read-out: pIC50 (converted)): 741 µM | Activity [2]: 0%

N#Cc1ccc(/C=N/NC(=O)/C(=C/c2cnn(-c3ccccc3)c2)c2ccccc2)cc1
IC50 (Trypanosoma cruzi [1]; read-out: IC50): 1870 µM | IC50 (Trypanosoma cruzi [1]; read-out: pIC50 (converted)): 1860 µM | Activity [2]: 0%

O=C(N/N=C/c1ccc(Cl)cc1)/C(=C/c1cnn(-c2ccccc2)c1)c1ccccc1
IC50 (Trypanosoma cruzi [1]; read-out: IC50): 8590 µM | IC50 (Trypanosoma cruzi [1]; read-out: pIC50 (converted)): 8510 µM | Activity [2]: 0%

COc1ccc(/C=N/NC(=O)/C(=C/c2cnn(-c3ccccc3)c2)c2ccc(F)cc2)cc1
IC50 (Trypanosoma cruzi [1]; read-out: IC50): 340 µM | IC50 (Trypanosoma cruzi [1]; read-out: pIC50 (converted)): 339 µM | Activity [2]: 14.8%

O=C(N/N=C/c1ccc(Br)cc1)/C(=C/c1cnn(-c2ccccc2)c1)c1ccc(C(F)(F)F)cc1
IC50 (Trypanosoma cruzi [1]; read-out: IC50): 620 µM | IC50 (Trypanosoma cruzi [1]; read-out: pIC50 (converted)): 617 µM | Activity [2]: 0%

CCOc1ccc(/C=N/NC(=O)/C(=C/c2cnn(-c3ccccc3)c2)c2ccccc2)cc1
IC50 (Trypanosoma cruzi [1]; read-out: IC50): 380 µM | IC50 (Trypanosoma cruzi [1]; read-out: pIC50 (converted)): 380 µM | Activity [2]: 0%

O=C(N/N=C/c1ccccc1)/C(=C/c1cnn(-c2ccccc2)c1)c1ccc(O)cc1
IC50 (Trypanosoma cruzi [1]; read-out: IC50): 1360 µM | IC50 (Trypanosoma cruzi [1]; read-out: pIC50 (converted)): 1350 µM | Activity [2]: 9.64%

COc1ccc(/C=N/NC(=O)/C(=C/c2cnn(-c3ccccc3)c2)c2ccccc2)cc1
IC50 (Trypanosoma cruzi [1]; read-out: IC50): 1510 µM | IC50 (Trypanosoma cruzi [1]; read-out: pIC50 (converted)): 1510 µM | Activity [2]: 0%

CN(C)c1ccc(/C=N/NC(=O)/C(=C/c2cnn(-c3ccccc3)c2)c2ccc(Br)cc2)cc1
IC50 (Trypanosoma cruzi [1]; read-out: IC50): 700 µM | IC50 (Trypanosoma cruzi [1]; read-out: pIC50 (converted)): 708 µM | Activity [2]: 0%

N#Cc1ccc(/C=N/NC(=O)/C(=C/c2cnn(-c3ccccc3)c2)c2ccc(C(F)(F)F)cc2)cc1
IC50 (Trypanosoma cruzi [1]; read-out: IC50): 590 µM | IC50 (Trypanosoma cruzi [1]; read-out: pIC50 (converted)): 589 µM | Activity [2]: 0%

O=C(N/N=C/c1ccccc1)/C(=C/c1cnn(-c2ccccc2)c1)c1ccc(Br)cc1
IC50 (Trypanosoma cruzi [3]): Not Active | pIC50 (Trypanosoma cruzi [3]): inactive

COc1ccc(/C(=C\c2cnn(-c3ccccc3)c2)C(=O)N/N=C/c2ccc(Br)cc2)cc1
IC50 (Trypanosoma cruzi [1]; read-out: IC50): 930 µM | IC50 (Trypanosoma cruzi [1]; read-out: pIC50 (converted)): 933 µM | Activity [2]: 0%

CN(C)c1ccc(/C=N/NC(=O)/C(=C/c2cnn(-c3ccccc3)c2)c2ccc(F)cc2)cc1
IC50 (Trypanosoma cruzi [1]; read-out: IC50): 890 µM | IC50 (Trypanosoma cruzi [1]; read-out: pIC50 (converted)): 891 µM | Activity [2]: 12.2%

O=C(N/N=C/c1ccccc1)/C(=C/c1cnn(-c2ccccc2)c1)c1ccccc1
IC50 (Trypanosoma cruzi [1]; read-out: IC50): 190 µM | IC50 (Trypanosoma cruzi [1]; read-out: pIC50 (converted)): 191 µM | Activity [2]: 4%

O=C(N/N=C/c1ccc(F)cc1)/C(=C/c1cnn(-c2ccccc2)c1)c1ccccc1
IC50 (Trypanosoma cruzi [1]; read-out: IC50): 2440 µM | IC50 (Trypanosoma cruzi [1]; read-out: pIC50 (converted)): 2450 µM | Activity [2]: 0%

CN(C)c1ccc(/C=N/NC(=O)/C(=C/c2cnn(-c3ccccc3)c2)c2ccccc2)cc1
IC50 (Trypanosoma cruzi [1]; read-out: IC50): 200 µM | IC50 (Trypanosoma cruzi [1]; read-out: pIC50 (converted)): 200 µM | Activity [2]: 0%

COc1ccc(/C(=C\c2cnn(-c3ccccc3)c2)C(=O)N/N=C/c2ccc(O)cc2)cc1
IC50 (Trypanosoma cruzi [1]; read-out: IC50): 1420 µM | IC50 (Trypanosoma cruzi [1]; read-out: pIC50 (converted)): 1410 µM | Activity [2]: 12.04%

O=C(N/N=C/c1ccccc1)/C(=C/c1cnn(-c2ccccc2)c1)c1ccc(F)cc1
IC50 (Trypanosoma cruzi [1]; read-out: IC50): 7830 µM | IC50 (Trypanosoma cruzi [1]; read-out: pIC50 (converted)): 7760 µM | Activity [2]: 0%

CN(C)c1ccc(/C=N/NC(=O)/C(=C/c2cnn(-c3ccccc3)c2)c2ccc(C(F)(F)F)cc2)cc1
IC50 (Trypanosoma cruzi [1]; read-out: IC50): 920 µM | IC50 (Trypanosoma cruzi [1]; read-out: pIC50 (converted)): 912 µM | Activity [2]: 23.07%

O=C(N/N=C/c1ccc([N+](=O)[O-])cc1)/C(=C/c1cnn(-c2ccccc2)c1)c1ccccc1
IC50 (Trypanosoma cruzi [1]; read-out: IC50): 30 µM | IC50 (Trypanosoma cruzi [1]; read-out: pIC50 (converted)): 28.2 µM | Activity [2]: 19.4%

COc1ccc(/C(=C\c2cnn(-c3ccccc3)c2)C(=O)N/N=C/c2ccc(C#N)cc2)cc1
IC50 (Trypanosoma cruzi [1]; read-out: IC50): 1310 µM | IC50 (Trypanosoma cruzi [1]; read-out: pIC50 (converted)): 1320 µM | Activity [2]: 14.35%

O=C(N/N=C/c1ccc(O)cc1)/C(=C/c1cnn(-c2ccccc2)c1)c1ccccc1
IC50 (Trypanosoma cruzi [1]; read-out: IC50): 760 µM | IC50 (Trypanosoma cruzi [1]; read-out: pIC50 (converted)): 759 µM | Activity [2]: 12.32%

CSc1ccc(/C=N/NC(=O)/C(=C/c2cnn(-c3ccccc3)c2)c2ccccc2)cc1
IC50 (Trypanosoma cruzi [1]; read-out: IC50): 440 µM | IC50 (Trypanosoma cruzi [1]; read-out: pIC50 (converted)): 437 µM | Activity [2]: 22.8%

N#Cc1ccc(/C=N/NC(=O)/C(=C/c2cnn(-c3ccccc3)c2)c2ccc(F)cc2)cc1
IC50 (Trypanosoma cruzi [1]; read-out: IC50): 50 µM | IC50 (Trypanosoma cruzi [1]; read-out: pIC50 (converted)): 53.7 µM | Activity [2]: 0%

O=C(N/N=C/c1ccc(Br)cc1)/C(=C/c1cnn(-c2ccccc2)c1)c1ccccc1
IC50 (Trypanosoma cruzi [1]; read-out: IC50): 1500 µM | IC50 (Trypanosoma cruzi [1]; read-out: pIC50 (converted)): 1510 µM | Activity [2]: 14.35%

COc1ccc(/C(=C\c2cnn(-c3ccccc3)c2)C(=O)N/N=C/c2ccc([N+](=O)[O-])cc2)cc1
IC50 (Trypanosoma cruzi [1]; read-out: IC50): 980 µM | IC50 (Trypanosoma cruzi [1]; read-out: pIC50 (converted)): 977 µM | Activity [2]: 11.22%

NNC(=O)/C(=C/c1cnn(-c2ccccc2)c1)c1ccccc1
IC50 (Trypanosoma cruzi [1]; read-out: IC50): 2810 µM | IC50 (Trypanosoma cruzi [1]; read-out: pIC50 (converted)): 2820 µM | Activity [2]: 0%
